Some results are limits rather than exact numbers.

In general, IC50 refers to the midpoint of a concentration-inhibition curve. A low value points to inhibition by little substance. Usually bioavailability stands for the share of a dose that reaches the circulation, judged against a reference dose that is usually intravenous. Lower therefore signals little systemic uptake. The clearance is the volume of plasma or blood freed of the substance per unit of time. A higher clearance goes with efficient removal.

For series [1], the system named is K562. As to the kind of experiment: Antiproliferative activity against human K562 cells after 72 hrs by CellTiter-Glo luminescent cell viability assay. The class given is functional, cell-based. The conditions noted are these: K562, 72 h. The procedure, abridged:
(§1)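 Cells in exponential growth exposed to a range of inhibitor concentrations for 72 h. CellTiter-Glo reagent added, mixed 2 min to lyse cells, luminescence read 10 min later. IC50 derived from the concentration–response. Replicates n ≥ 2, mean shown.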
(In ATP-based viability assays light output follows the ATP content of the culture.)

In series [2] the test system is A549. As to the kind of experiment: Antiproliferative activity against human A549 cells after 72 hrs by CellTiter-Glo luminescent cell viability assay. It is filed as functional, cell-based. Particulars: A549, 72 h. The procedure, abridged:
as §1

The subject of series [3] is HCT-116. As to the kind of experiment: Antiproliferative activity against human HCT116 cells after 72 hrs by CellTiter-Glo luminescent cell viability assay. It is filed as functional, cell-based. The conditions noted are these: HCT-116, 72 h. In a few lines: as §1
In series [4] the target is Histone deacetylase. As to the kind of experiment: Inhibition of human HDAC in HeLa cell nuclear extracts using KI-104 Fluor de Lys as substrate by fluorescence assay. The class given is protein assay. The procedure, abridged: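 HDAC activity from partially purified HeLa nuclear extracts, using a fluorogenic acetylated histone peptide (Fluor de Lys) as substrate. Replicates n ≥ 2, mean values reported.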

A short description of series [5]: Oral bioavailability in mouse. The class given is ADME, organism-based. The conditions noted are these: in vivo.
The nature of series [6]: Clearance in mouse. The conditions noted are these: in vivo. It is filed as ADME, organism-based.

As for `O=C(/C=C/c1ccc2c(c1)C(=O)C1(CCNCC1)O2)NO`, the half-inhibitory concentration (IC50) in series [1] worked out at 1.69 µM; in series [2], 1.09 µM; in series [3], 0.832 µM; in series [4] it was 0.221 µM.
With `CN1CCC2(CC1)Oc1ccc(/C=C/C(=O)NO)cc1C2=O`, the half-maximal inhibitory concentration (IC50) in series [1] was determined as 0.397 µM; in series [2], 1.07 µM; in series [3] it was 0.337 µM; in series [4] it was 0.538 µM.
Take `O=C(NO)c1ccc2c(c1)C(=O)CC1(CCN(C(=O)c3ccccc3)CC1)O2`: the IC50 in series [1] was above 50 µM; in series [2], above 50 µM; in series [3], above 50 µM; in series [4], 29 µM.
For `CCOC(=O)N1CCC2(CC1)CC(=O)c1ccc(/C=C/C(=O)NO)cc1O2`, the IC50 in series [1] stood at 2.19 µM; in series [2], 2.78 µM; in series [3] it was 3.03 µM; in series [4], 0.408 µM.
The like results for `O=C(/C=C/c1ccc2c(c1)OC1(CCN(C(=O)c3ccccc3)CC1)CC2=O)NO` were, in that order, 3.19 µM, 8.78 µM, 4.92 µM and 0.366 µM.
As to `CC(=O)N1CCC2(CC1)CC(=O)c1cc(C(=O)NO)ccc1O2`, the IC50 in series [1], in series [2], in series [3] and in series [4] was above 50 µM in each case.
On to `O=C(CCCCCCC(=O)Nc1ccccc1)NO` [VORINOSTAT], for which the bioavailability in series [5] was below 10%.
Regarding `CC(=O)N1CCC2(CC1)CC(=O)c1cc(/C=C/C(=O)NO)ccc1O2`, the concentration for half-maximal inhibition (IC50) in series [1] was found to be 9.37 µM; in series [2] it was 26.2 µM; in series [3] it was 5.66 µM; in series [4], 0.641 µM.
`O=C(/C=C/c1ccc2c(c1)OC1(CCN(Cc3ccccc3)CC1)CC2=O)NO`: the IC50 in series [1] was determined as 8.94 µM; in series [2], 12.2 µM; in series [3], 8.41 µM; in series [4], 2.173 µM.
`CN1CCC2(CC1)CC(=O)c1cc(C(=O)NO)ccc1O2`: the IC50 in series [1], in series [2], in series [3] and in series [4] was above 50 µM in each case.
For `O=C(/C=C/c1ccc2c(c1)C=CC1(CCN(Cc3ccccc3)CC1)O2)NO`, the IC50 was 3.27 µM in series [1], 4.7 µM in series [2], 3.51 µM in series [3] and 1.19 µM in series [4].
For the molecule `CC(=O)N1CCC2(CC1)CC(=O)c1ccc(/C=C/C(=O)NO)cc1O2`, the half-inhibitory concentration (IC50) in series [1] stood at 6.08 µM; in series [2], 11.3 µM; in series [3] it was 36 µM; in series [4], 1.04 µM.
For the molecule `O=C(/C=C/c1ccc2c(c1)C(=O)C1(CCN(Cc3ccccc3)CC1)O2)NO`, the IC50 in series [1] is 4.11 µM; in series [2] it was 5.94 µM; in series [3] it was 3.1 µM; in series [4] it was 0.932 µM.
Consider `O=C(/C=C/c1ccc2c(c1)C(=O)CC1(CCNCC1)O2)NO`, for which the IC50 in series [1] was determined as 5.77 µM; in series [2] it was 2.72 µM; in series [3], 1.59 µM; in series [4], 0.082 µM.
`CC(=O)N1CCC2(CC1)Oc1ccc(/C=C/C(=O)NO)cc1C2=O`: the 50% inhibitory concentration (IC50) in series [1], in series [2], in series [3] and in series [4] was above 50 µM in each case.
`Cc1[nH]c2ccccc2c1CCNCc1ccc(/C=C/C(=O)NO)cc1` [PANOBINOSTAT]: the bioavailability in series [5] is below 10%. For the same molecule, the clearance in series [6] came out at 305 mL/min/kg.
In the case of `O=C(/C=C/c1ccc2c(c1)CCC1(CCN(Cc3ccccc3)CC1)O2)NO`, the IC50 in series [1] was 38.6 µM; in series [2], at least 50 µM; in series [3], 28.2 µM; in series [4], 9.02 µM.
With `CCOC(=O)N1CCC2(CC1)CC(=O)c1cc(/C=C/C(=O)NO)ccc1O2`, the IC50 amounted to 2.08 µM in series [1], 5.27 µM in series [2], 2.14 µM in series [3] and 0.14 µM in series [4].
Consider `CCOC(=O)N1CCC2(CC1)Oc1ccc(/C=C/C(=O)NO)cc1C2=O`, for which the IC50 in series [1] was 2.61 µM; in series [2] it was 20.2 µM; in series [3], 11.8 µM; in series [4], 2.99 µM.
As to `O=C(/C=C/c1ccc2c(c1)OC1(CCNCC1)CC2=O)NO`, the 50% inhibitory concentration (IC50) was above 50 µM in series [1], 24.8 µM in series [2], 35.5 µM in series [3] and 1.41 µM in series [4].
For `O=C(/C=C/c1ccc2c(c1)C(=O)C1(CCN(C(=O)c3ccccc3)CC1)O2)NO`, the 50% inhibitory concentration (IC50) in series [1] was determined as 7.43 µM; in series [2], 22.1 µM; in series [3], 12.3 µM; in series [4], 2.55 µM.
For the molecule `O=C(/C=C/c1ccc2c(c1)C(=O)CC1(CCN(C(=O)c3ccccc3)CC1)O2)NO`, the IC50 was 1.65 µM in series [1], 5.52 µM in series [2], 2.2 µM in series [3] and 0.316 µM in series [4].
In the case of `O=C(NO)c1ccc2c(c1)C(=O)CC1(CCN(Cc3ccccc3)CC1)O2`, the IC50 was determined as 16 µM in series [1], 22 µM in series [2], 15 µM in series [3] and 24 µM in series [4].
Consider `CC(=O)NC1CC2(CCN(Cc3ccccc3)CC2)Oc2ccc(/C=C/C(=O)NO)cc21` (stereo not given), for which the concentration for half-maximal inhibition (IC50) is above 50 µM in series [1], above 50 µM in series [2], 32.8 µM in series [3] and 5.15 µM in series [4].
Regarding `O=C(/C=C/c1ccc2c(c1)C(O)CC1(CCN(Cc3ccccc3)CC1)O2)NO` (stereo not given), the IC50 in series [1] was determined as 2.95 µM; in series [2], 5.25 µM; in series [3] it was 2.33 µM; in series [4] it was 1.21 µM.
Turning to `CN1CCC2(CC1)CC(=O)c1ccc(/C=C/C(=O)NO)cc1O2`, the IC50 came to 4.5 µM in series [1], 3.76 µM in series [2], 5.72 µM in series [3] and 5.84 µM in series [4].
Regarding `O=C(/C=C/c1cccc(S(=O)(=O)Nc2ccccc2)c1)NO` [BELINOSTAT], the bioavailability in series [5] was below 10%. This molecule returned a clearance in series [6] of 193 mL/min/kg.
As for `CN1CCC2(CC1)CC(=O)c1cc(/C=C/C(=O)NO)ccc1O2`, the concentration for half-maximal inhibition (IC50) was found to be 0.806 µM in series [1], 1.04 µM in series [2], 0.266 µM in series [3] and 0.288 µM in series [4].

Values taken from ChEMBL document CHEMBL1938288, “Discovery, synthesis, and pharmacological evaluation of spiropiperidine hydroxamic acid based derivatives as structurally novel histone deacetylase (HDAC) inhibitors” (J Med Chem, 2011).
